The values below come from publication PMC11070865 (Heliyon, 2024).

For series [1], the system named is NCI-N87 gastric cancer cells. The following applies: at 200 μg/mL; cited from earlier work.
Series [2] concerns Caco-2, KB, SK-MEL-28 and HN30 cancer cells. The following applies: SK-MEL-28, HN30; cited from earlier work.
The test system of series [3] is MCF-7 breast cancer cell line. The following applies: MF from Lisotrigona furua propolis; cited from earlier work.
The test system of a further series is NFkB. Nature of the series: RT-qPCR transcript expression, NFkB. The class given is cell-based. The following applies: KATO-III, MF 30 μg/mL or doxorubicin 1.14 μg/mL.
The test system of series [4] is KATO-III cells. Nature of the series: Programmed cell death, annexin V/PI flow cytometry. In kind it is cell-based. The following applies: for Q2 late apoptotic cells (annexin V+ PI+): 72 h. In general terms: In flow cytometry, cells or beads pass a laser one at a time.
For series [5], the system named is KATO-III cells. Briefly: Cell imaging. The class given is cell-based. The method, boiled down:
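KATO-III cells at 5 × 10⁵ per well in 6-well plates were left for 16 h, then given test compound (7.5, 15 or 30 μg/mL), doxorubicin (1.14 μg/mL) or 1 % (v/v) DMSO for 24, 48 and 72 h. Culture was at 37 °C, 5 % CO₂, humidified. Morphology was viewed by light microscopy with camera imaging at 100× and 200×.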

The subject of another series is CASP3. Nature of the series: RT-qPCR transcript expression, CASP3. The class given is cell-based. The following applies: KATO-III, MF 30 μg/mL or doxorubicin 1.14 μg/mL. (Real-time PCR tracks product formation cycle by cycle.)
The subject of another series is KATO-III cell line. Briefly: Cell viability by MTT assay, KATO-III. In kind it is cell-based. The following applies: for IC50: Homo sapiens, KATO III, read-out: IC50 on KATO-III. (In general: Formazan colour is commonly taken as a measure of viable cells.)
The next series relates to BCL-2. Briefly: RT-qPCR transcript expression, BCL-2. The class given is cell-based. The following applies: KATO-III, 48 h (doxorubicin: from 48 h onwards); MF 30 μg/mL or doxorubicin 1.14 μg/mL.
The next series deals with COX2. Briefly: RT-qPCR transcript expression, COX2. In kind it is cell-based. The following applies: KATO-III, MF 30 μg/mL or doxorubicin 1.14 μg/mL.
The test system of another series is CASP7. Nature of the series: RT-qPCR transcript expression, CASP7. In kind it is cell-based. The following applies: KATO-III, MF 30 μg/mL or doxorubicin 1.14 μg/mL.
For series [6], the system named is KATO-III cells. Briefly: Cell cycle arrest analysis, PI flow cytometry. In kind it is cell-based. The following applies: MF 7.5, 15 and 30 μg/mL, from 24 h exposure onwards, P < 0.01. The gist of the method:
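KATO-III cells at 5 × 10⁵ per well in 6-well plates were exposed to test compound (0, 7.5, 15 and 30 μg/mL final) or 1 % (v/v) DMSO for 24, 48 and 72 h (37 °C, 5 % CO₂). Cells were trypsinized and washed in cold PBS, then fixed in 70 % ethanol on ice for 30 min. They were treated with RNase A (100 μg/mL, 30 min, 37 °C) and stained with PI (50 μg/mL). Flow cytometry recorded 10,000 events per sample, in triplicate.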

A further series concerns CTSB. Briefly: RT-qPCR transcript expression, CTSB. In kind it is cell-based. The following applies: KATO-III, MF 30 μg/mL.
Series [7] deals with WI-38 normal lung fibroblast cell line. Nature of the series: Cell viability by MTT assay, WI-38. In kind it is cell-based. The following applies: Homo sapiens, read-out: IC50 on WI-38.
For series [8], the system named is LU-1 lung cancer cell line. The following applies: MF from Lisotrigona furua propolis; cited from earlier work.
The test system of series [9] is human gastric adenocarcinoma cell line (AGS cells). The following applies: read-out: IC50 against AGS cells; cited from earlier work.

In brackets after ≈: the same amount, converted by molar mass. Read-outs that look alike come from different tables or passages of the source.

Take `O=C1C[C@@H](c2ccccc2)Oc2cc(O)cc(O)c21` [pinocembrin]: in series [1], the cytotoxic activity is 72.5%.
`CC(C)=CCc1c(O)cc2oc3cc(O)c(O)c(CC=C(C)C)c3c(=O)c2c1O` [gamma-mangostin]: in [2], the “migration of cancer cells” value was “inhibited the migration”.
Take `C/C(=C\CC[C@@H](C)[C@H]1CC[C@@]2(C)[C@@H]3CC[C@H]4C(C)(C)[C@@H](O)CC[C@@]45C[C@@]35CC[C@]12C)C(=O)O` [Compound 2, mangiferolic acid]: in series [3], the “IC50 against MCF-7” value is 62.85 µg/mL (≈ 138 µM). Further, the “NFkB transcript expression level vs control” value with NFkB (24 h) is on record as “upregulated with significant increased”; in the series with NFkB (48 h) it was “significant upregulation”; in the series on NFkB (72 h), “increased in gene expression compared to control cells”. The “Q2 late apoptotic cells (annexin V+ PI+)” value in the series on KATO-III cells [4] (MF 15 μg/mL, listed as MF) was “slightly increased level of apoptotic cells”. Moreover, the “morphology of KATO-III cells” value is on record as “No significant change in the morphology” in the series with KATO-III cells [5] (15 μg/mL, 24 and 48 h); “lower density of cells” in the series on KATO-III cells [5] (30 μg/mL, 48 h, 100× magnification). Further, the results for the “CASP3 transcript expression level vs control” value with CASP3 (48 h) and in the series on CASP3 (72 h) were “significant upregulation” and “increased in gene expression compared to control cells”, respectively. Also, the IC50 – broadly, the point on the concentration scale where inhibition reaches its midpoint – was 16 µg/mL (≈ 35.1 µM) in the series with KATO-III cell line (24 h); 12 µg/mL (≈ 26.2 µM) in the series on KATO-III cell line (48 h); 4.78 µg/mL (≈ 10.5 µM) with KATO-III cell line (72 h); 22 µg/mL (≈ 48.3 µM) in [7] (WI-38, 24 h); 13.7 µg/mL (≈ 29.9 µM) in [7] (WI-38, 48 h); 11.6 µg/mL (≈ 25.4 µM) in series [7] (WI-38, 72 h). The “BCL-2 transcript expression level vs control” value in the series on BCL-2 is “remained the same as in control cells”. Moreover, the entries for the “COX2 transcript expression level vs control” value in the series on COX2 (24 h), in the series with COX2 (48 h) and with COX2 (72 h) were “upregulated”, “significant upregulation” and “increased in gene expression compared to control cells”, respectively. The results for the “CASP7 transcript expression level vs control” value with CASP7 (48 h) and in the series on CASP7 (72 h) were “significant upregulation” and “increased in gene expression compared to control cells”, respectively. In the series on KATO-III cells [6], the cell cycle arrest entry is “induced detectable levels of cell cycle arrest at the sub-G1 phase and S phase population”. Moreover, the “CTSB transcript expression level vs control” value in the series on CTSB (48 h) is given as “significant upregulation”; in the series with CTSB (72 h) it was “only a slight increase compared to control cells”. For the same compound, the “IC50 against LU-1” value in [8] was 13.33 µg/mL (≈ 29.2 µM).
Regarding `O=c1c(O)c(-c2ccc(O)c(O)c2)oc2cc(O)cc(O)c12` [quercetin], the IC50 in series [9] was 160 µM.
Turning to `COc1cccc2c1C(=O)c1c(O)c3c(c(O)c1C2=O)C[C@@](O)(C(=O)CO)C[C@@H]3O[C@H]1C[C@H](N)[C@H](O)[C@H](C)O1` [Doxorubicin, doxorubicin, reference compound], the “NFkB transcript expression level vs control” value in the series on NFkB (24 h) is listed as “no significant difference”. Also, the “Q1 early apoptotic cells (annexin V+ PI−)” value in the series with KATO-III cells [4] (doxorubicin 1.14 μg/mL, 48 h) is listed as “significantly enhanced level of early apoptosis”. For the same compound, in the series with KATO-III cells [4] (doxorubicin 1.14 μg/mL), the “Q2 late apoptotic cells (annexin V+ PI+)” value is “significantly higher compared to the control (P < 0.01)”. For the same compound, the “morphology of KATO-III cells” value with KATO-III cells [5] (1.14 μg/mL, 72 h) was “clear loss of cell density”; in the series with KATO-III cells [5] (1.14 μg/mL, after 48 h), “cell shrinkage and blebbing”. Besides, the “CASP3 transcript expression level vs control” value with CASP3 (48 h) and in the series with CASP3 (72 h) was “significantly up-regulated” in each case. Besides, the IC50 in the series on KATO-III cell line (24 h) was 1.55 µg/mL (≈ 2.85 µM); in the series with KATO-III cell line (48 h), 1.43 µg/mL (≈ 2.63 µM); with KATO-III cell line (72 h), 0.56 µg/mL (≈ 1.03 µM); in [7] (WI-38, 24 h), 0.78 µg/mL (≈ 1.44 µM); in series [7] (WI-38, 48 h) it was 0.09 µg/mL (≈ 0.166 µM); in [7] (WI-38, 72 h), 0.02 µg/mL (≈ 0.0368 µM). Besides, the “fold higher cytotoxicity than compounds 1 and 2” value in the series with KATO-III cell line (both cancer and normal cell lines) was over 5 fold. Moreover, the “BCL-2 transcript expression level vs control” value with BCL-2 is reported as “slightly decreased (but not significant)”. Also, the “COX2 transcript expression level vs control” value with COX2 (24 h) is “no significant difference”. Also, the “CASP7 transcript expression level vs control” value in the series with CASP7 (24 h) is recorded as “slightly increase”; with CASP7 (48 h) it was “significantly up-regulated”; in the series on CASP7 (72 h) it was “significantly up-regulated”.
`COc1c(O)cc2oc3cc(O)c(CC=C(C)C)c(O)c3c(=O)c2c1CC=C(C)C` [alpha-mangostin]: in series [2], the “migration of cancer cells” value is listed as “inhibited the migration”.
